Data set [1] in a line: Hepatocyte stability, rat. It is filed as in vitro ADME. Particulars: rat hepatocytes; well-stirred model.
Data set [2] can be described thus: Liver microsome stability, human. It is filed as in vitro ADME. The conditions noted are these: human liver microsomes; well-stirred model. Background: Liver microsomes are vesicles of endoplasmic reticulum, rich in cytochrome P450 enzymes.
Data set [3] in a line: Liver microsome stability, mouse. It is filed as in vitro ADME. Particulars: mouse liver microsomes; well-stirred model.
A short description of data set [4]: Liver microsome stability, dog. It is filed as in vitro ADME. The conditions noted are these: dog liver microsomes; well-stirred model.
The nature of data set [5]: Hepatocyte stability, dog. In kind it is in vitro ADME. The conditions noted are these: dog hepatocytes; well-stirred model. The method, boiled down: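 Dog hepatocytes. Intrinsic clearance (CLint) was scaled to blood clearance with the well-stirred liver model: CLb = QH×CLint/(QH + CLint). Dog liver blood flow (QH) was 2.1 L h⁻¹ kg⁻¹.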
A short description of data set [6]: Caco-2 permeability assay. Particulars: human. In kind it is in vitro ADME. (In general: Caco-2 monolayers are a common model of the intestinal barrier.)
Data set [7] in a line: In vivo pharmacokinetics, rat. The conditions noted are these: male Wistar rat, 0.6 mg kg^−1 p.o.; Cmax,p.o./dose p.o.
A short description of data set [8]: In vivo pharmacokinetics, dog. Particulars: female Beagle dog, 0.2 mg kg^−1 p.o.; Cmax,p.o./dose p.o.
Data set [9] is described as follows: Liver microsome stability, monkey. In kind it is in vitro ADME. The conditions noted are these: monkey liver microsomes; well-stirred model.
The nature of data set [10]: Hepatocyte stability, human. It is filed as in vitro ADME. Particulars: human hepatocytes; well-stirred model. In a few lines: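 Human hepatocytes. Intrinsic clearance (CLint) was converted to blood clearance with the well-stirred hepatic model: CLb = QH×CLint/(QH + CLint). Human liver blood flow (QH) was 1.32 L h⁻¹ kg⁻¹.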
The nature of data set [11]: Hepatocyte stability, monkey. In kind it is in vitro ADME. Particulars: monkey hepatocytes; well-stirred model.
The nature of data set [12]: Liver microsome stability, rat. It is filed as in vitro ADME. Particulars: rat liver microsomes; well-stirred model.

For the molecule `Cc1c(NC(=O)c2cc(C(N)=O)nc3cc(F)ccc23)c(C(F)(F)F)nn1Cc1ncc(C#N)cn1` [Compound 58], in [1], the “Hep stability CL b,Hep” value amounted to 14.8 mL/min/kg. Moreover, the “LM stability CL b,LM” value in [2] is 3.67 mL/min/kg.

Turning to `Cc1ccc2nc(C)cc(C(=O)Nc3c(C)nn(Cc4ccc(F)cc4)c3C)c2c1` [Compound 2], the “Hep stability CL b,Hep” value in [1] was 61.7 mL/min/kg. The “LM stability CL b,LM” value is 20 mL/min/kg in [2] and 66.7 mL/min/kg in data set [3].

Consider `Cc1c(NC(=O)c2cc(C(N)=O)nc3ccccc23)c(C(F)(F)F)nn1Cc1ccc(C#N)cc1` [Compound 13], for which the “Hep stability CL b,Hep” value in data set [1] stood at 30 mL/min/kg; in data set [5] it was 1.83 mL/min/kg. Further, the “LM stability CL b,LM” value in data set [2] worked out at 3.5 mL/min/kg; in data set [4], 1 mL/min/kg; in data set [3], 23.3 mL/min/kg. The same molecule returned a Papp A→B at 2 h, 2 µM in data set [6] of 7.4 ×10⁻⁶ cm/s.

`Cc1c(NC(=O)c2cc(C(N)=O)nc3cc(F)ccc23)c(C(F)(F)F)nn1Cc1ccc(C#N)cc1` [Compound 19, N ^4 ‐[1‐(4‐Cyanobenzyl)‐5‐methyl‐3‐(trifluoromethyl)‐1H‐pyrazol‐4‐yl]‐7‐fluoroquinoline‐2,4‐dicarboxamide]: the “C max,norm,p.o.” value in [7] came out at 0.33 kg L ^−1; in [8], 0.93 kg L ^−1. The “LM stability CL b,LM” value was 5.33 mL/min/kg in [2], 12.7 mL/min/kg in data set [9] and “stable” in data set [4]. Besides, the “Hep stability CL b,Hep” value in data set [5] is 3.33 mL/min/kg; in [10] it was 6.17 mL/min/kg.

Consider `Cc1c(NC(=O)c2cc(C(N)=O)nc3cc(F)ccc23)c(C(F)(F)F)nn1Cc1cnc(C#N)cn1` [Compound 57], for which the “Hep stability CL b,Hep” value in data set [1] was 20 mL/min/kg. The “LM stability CL b,LM” value in [2] was determined as 8.83 mL/min/kg.

On to `Cc1c(NC(=O)c2cc(C(N)=O)nc3cc(F)ccc23)c(C(C)C)nn1Cc1ccc(C#N)cc1` [Compound 43], for which the “LM stability CL b,LM” value in data set [2] turned out to be 14.5 mL/min/kg.

For `Cc1c(NC(=O)c2cc(C(F)(F)F)nc3ccc(Br)cc23)c(C(F)(F)F)nn1Cc1ccc(F)cc1` [Compound 12], in [1], the “Hep stability CL b,Hep” value stood at 43.3 mL/min/kg. Besides, the “LM stability CL b,LM” value in [3] stood at 36.7 mL/min/kg.

As to `Cc1c(NC(=O)c2cc(C(N)=O)nc3cc(F)ccc23)c(C(F)(F)F)nn1Cc1ccc(C#N)cn1` [Compound 54], the “Hep stability CL b,Hep” value is 0.67 mL/min/kg in [1], 5.33 mL/min/kg in data set [11], 0.017 mL/min/kg in [5] and 0.5 mL/min/kg in [10]. The “LM stability CL b,LM” value in [2] is 3.17 mL/min/kg; in data set [9] it was 6.67 mL/min/kg; in data set [4], 0.017 mL/min/kg; in data set [3], 6 mL/min/kg; in data set [12] it was 6.17 mL/min/kg.

In the case of `Cc1ccc2nc(C(N)=O)cc(C(=O)Nc3c(C(F)(F)F)nn(Cc4ccc(C#N)cc4)c3C)c2c1` [Compound 17], the “Hep stability CL b,Hep” value in data set [1] came out at 33.3 mL/min/kg. Besides, the “LM stability CL b,LM” value in data set [3] was 38.3 mL/min/kg.

In general, Papp A→B refers to how fast a substance crosses the layer from the apical side.

The record behind these values is article PMC5095872 (Chemmedchem, 2016).
